One series concerns CCRF-CEM. Put plainly: Cytotoxicity against human CCRF-CEM cells after 96 hrs by MTT assay. Format: functional. In outline: (§1)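 Leukaemia/lymphoma lines seeded at 1×10^5 cells/ml in RPMI-1640 with 10% FCS and penicillin/streptomycin; incubated with serial dilutions at 37°C, 5% CO2; viability by MTT after 96 h; value is concentration reducing proliferation by 50%, with untreated controls undergoing at least three rounds of multiplication.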
In general terms: Tetrazolium dyes change colour on reduction, which living cells bring about.

The subject of the next series is WIL2-NS. Description: Cytotoxicity against human WIL2-NS cells after 96 hrs by MTT assay. Format: functional. In outline:
as §1

For a further series, the system named is CCRF-SB. Description: Cytotoxicity against human CCRF-SB cells after 96 hrs by MTT assay. It counts as functional. In outline: as §1
A short description of series [1]: Cytotoxicity against human MT4 cells. Format: cell-based.
Series [2] concerns Vesicular stomatitis virus. Put plainly: Antiviral activity against Vesicular stomatitis virus ATCC VR 1540 infected in African green monkey Vero 76 cells assessed as reduction of virus-plaque formation after 2 days by crystal violet staining. It counts as functional, organism-based. The note with it: ATCC VR 1540, Vero, 48 h.
The subject of series [3] is Human immunodeficiency virus 1. Description: Antiviral activity against HIV1 3B infected in human MT4 cells assessed as protection against virus-induced cytopathogenicity by MTT assay. The note with it: Human immunodeficiency virus 1, 3B. Format: functional, organism-based. Background: Cytopathic effects are the visible damage that an infection or toxin causes in cultured cells.

Series [4] can be described thus: Cytotoxicity against bovine MDBK cells assessed as cell viability after 48 to 96 hrs by MTT assay. The note with it: cattle. It counts as cell-based, Bos taurus.
A short description of series [5]: Antiviral activity against Bovine viral diarrhea virus 1-NADL ATCC VR-534 infected in MDBK cells assessed as protection against virus-induced cytopathogenicity after 3 to 4 days by MTT assay. It counts as functional, cell-based. The note with it: Bovine viral diarrhea virus isolates and strains, ATCC VR-534, MDBK. Put shortly: (§2)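 Cells seeded in 96-well plates (BHK 5x10^4, MDBK 3x10^4 cells/well), grown overnight to confluence, infected at m.o.i. 0.01 (BHK for Reo-1, MDBK for BVDV); serial compound dilutions in maintenance medium with 0.5% inactivated FBS added after 1 h; viability by MTT after 3–4 days at 37°C; EC50 for 50% protection by linear regression.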

A short description of series [6]: Cytotoxicity against BHK cells assessed as cell viability after 48 to 96 hrs by MTT assay. It counts as cell-based, Mesocricetus auratus. The note with it: hamster.
For another series, the system named is Yellow fever virus. Description: Antiviral activity against Yellow fever virus 17D infected in BHK cells assessed as protection against virus-induced cytopathogenicity after 3 to 4 days by MTT assay. It counts as functional, cell-based.
Series [7] deals with Mammalian orthoreovirus 1. Put plainly: Antiviral activity against Reovirus type-1 ATCC VR-214 infected in BHK cells assessed as protection against virus-induced cytopathogenicity after 3 to 4 days by MTT assay. It counts as functional, cell-based. The note with it: Mammalian orthoreovirus 1, ATCC VR-214, BHK. Put shortly:
as §2

Series [8] in a line: Cytotoxicity against African green monkey Vero 76 cells assessed as cell viability after 48 to 96 hrs by crystal violet staining. It counts as cell-based. The note with it: chlorocebus sabaeus.
The test system of another series is Coxsackievirus B5. Put plainly: Antiviral activity against Human coxsackievirus B5 ATCC VR-29 infected in African green monkey Vero 76 cells assessed as reduction of virus-plaque formation after 3 days by crystal violet staining. Format: functional, organism-based. The note with it: Enterovirus B, ATCC VR-29, Vero, 72 h. Put shortly: (§3)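 Plaque reduction: Vero-76 at 2x10^5 cells/well grown to confluent monolayers, infected 2 h at 50–100 PFU/well; after removing unadsorbed virus, overlay of D-MEM, 1% inactivated FBS, 0.75% methylcellulose with or without serial compound dilutions; 3 days at 37°C, fixed and stained with crystal violet in 50% ethanol, plaques counted; EC50 by linear regression.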

A further series has as its system Poliovirus 1. Description: Antiviral activity against Poliovirus type 1 ATCC VR-1562 infected in African green monkey Vero 76 cells assessed as reduction of virus-plaque formation after 2 days by crystal violet staining. It counts as functional, organism-based. The note with it: Enterovirus C, ATCC VR-1562, Vero, 48 h.
Another series relates to Vaccinia virus. Description: Antiviral activity against Human Vaccinia virus ATCC VR-1549 infected in African green monkey Vero 76 cells assessed as reduction of virus-plaque formation after 3 days by crystal violet staining. Format: functional, organism-based. The note with it: Orthopoxvirus vaccinia, ATCC VR-1549, Vero, 72 h.
The test system of a further series is Human alphaherpesvirus 1. Put plainly: Antiviral activity against Human herpesvirus 1 KOS ATCC VR-1493 infected in African green monkey Vero 76 cells assessed as reduction of virus-plaque formation after 3 days by crystal violet staining. The note with it: Human alphaherpesvirus 1, KOS ATCC VR1493, Vero, 72 h. It counts as functional, organism-based. Put shortly: as §3

Series [9] concerns Staphylococcus aureus. Description: Antimicrobial activity against Staphylococcus aureus NCTC 4163 at 400 ug after 18 hrs by disc-diffusion method. Format: functional. The note with it: NCTC 4163, 18 h, read-out: IZ. In outline:
(§4)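 Disc diffusion on Mueller-Hinton II agar per CLSI; 9 mm paper discs loaded with 400 µg compound from DMSO solution, dried, placed on agar; growth inhibition zone diameter read after 18 h at 35°C.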
(A growth-free zone around the sample is the usual read-out of agar diffusion tests.)

Series [10] deals with Staphylococcus aureus. Description: Antimicrobial activity against Staphylococcus aureus ATCC 25923 at 400 ug after 18 hrs by disc-diffusion method. Format: functional. The note with it: ATCC 25923, 18 h, read-out: IZ. In outline:
as §4

Series [11] relates to Staphylococcus aureus. Description: Antimicrobial activity against Staphylococcus aureus ATCC 6538 at 400 ug after 18 hrs by disc-diffusion method. Format: functional. The note with it: ATCC 6538, 18 h, read-out: IZ. Put shortly:
as §4

Series [12] has as its system Staphylococcus aureus. Put plainly: Antimicrobial activity against Staphylococcus aureus ATCC 29213 at 400 ug after 18 hrs by disc-diffusion method. Format: functional. The note with it: ATCC 29213, 18 h, read-out: IZ. Put shortly: as §4
The subject of series [13] is Staphylococcus epidermidis. Description: Antimicrobial activity against Staphylococcus epidermidis ATCC 12228 at 400 ug after 18 hrs by disc-diffusion method. It counts as functional. The note with it: ATCC 12228, 18 h, read-out: IZ. In outline: as §4
Series [14] relates to Staphylococcus epidermidis. Put plainly: Antimicrobial activity against Staphylococcus epidermidis ATCC 35984 at 400 ug after 18 hrs by disc-diffusion method. It counts as functional. The note with it: ATCC 35984, 18 h, read-out: IZ. Put shortly: as §4
A further series deals with Bacillus subtilis. Description: Antimicrobial activity against Bacillus subtilis ATCC 6633 at 400 ug after 18 hrs by disc-diffusion method. The note with it: ATCC 6633, 18 h, read-out: IZ. It counts as functional. In outline:
as §4

The subject of the next series is Bacillus cereus. Description: Antimicrobial activity against Bacillus cereus ATCC 11778 at 400 ug after 18 hrs by disc-diffusion method. Format: functional. The note with it: ATCC 11778, 18 h, read-out: IZ. Put shortly: as §4
For a further series, the system named is Enterococcus hirae. Put plainly: Antimicrobial activity against Enterococcus hirae ATCC 10541 at 400 ug after 18 hrs by disc-diffusion method. It counts as functional. The note with it: ATCC 10541, 18 h, read-out: IZ. In outline:
as §4

In another series the test system is Enterococcus faecalis. Description: Antimicrobial activity against Enterococcus faecalis ATCC 29212 at 400 ug after 18 hrs by disc-diffusion method. It counts as functional. Put shortly: as §4
The subject of series [15] is Micrococcus luteus. Put plainly: Antimicrobial activity against Micrococcus luteus ATCC 10240 at 400 ug after 18 hrs by disc-diffusion method. Format: functional. The note with it: ATCC 10240, 18 h, read-out: IZ. In outline:
as §4

In series [16] the test system is Micrococcus luteus. Description: Antimicrobial activity against Micrococcus luteus ATCC 9341 at 400 ug after 18 hrs by disc-diffusion method. Format: functional. The note with it: ATCC 9341, 18 h, read-out: IZ. Put shortly: as §4
Another series concerns Proteus vulgaris. Description: Antimicrobial activity against Proteus vulgaris NCTC 4635 at 400 ug after 18 hrs by disc-diffusion method. It counts as functional. In outline:
as §4

Series [17] has as its system Staphylococcus aureus. Description: Antimicrobial activity against Staphylococcus aureus NCTC 4163 after 18 hrs by twofold serial microdilution method. Format: functional. The note with it: NCTC 4163, 18 h.
In series [18] the test system is Staphylococcus aureus. Description: Antimicrobial activity against Staphylococcus aureus ATCC 25923 after 18 hrs by twofold serial microdilution method. Format: functional. The note with it: ATCC 25923, 18 h.
Series [19] relates to Staphylococcus aureus. Description: Antimicrobial activity against Staphylococcus aureus ATCC 6538 after 18 hrs by twofold serial microdilution method. Format: functional. The note with it: ATCC 6538, 18 h.
The test system of series [20] is Staphylococcus aureus. Description: Antimicrobial activity against Staphylococcus aureus ATCC 29213 after 18 hrs by twofold serial microdilution method. Format: functional. The note with it: ATCC 29213, 18 h.
For series [21], the system named is Staphylococcus epidermidis. Put plainly: Antimicrobial activity against Staphylococcus epidermidis ATCC 12228 after 18 hrs by twofold serial microdilution method. It counts as functional. The note with it: ATCC 12228, 18 h.
The test system of series [22] is Staphylococcus epidermidis. Description: Antimicrobial activity against Staphylococcus epidermidis ATCC 35984 after 18 hrs by twofold serial microdilution method. It counts as functional. The note with it: ATCC 35984, 18 h.
The subject of series [23] is Mycobacterium tuberculosis. Put plainly: Antimycobacterial activity against Mycobacterium tuberculosis H37Rv ATCC 25618. Format: functional. In outline: (§5)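 Classical test-tube successive-dilution method in Youmans' modification of Proskauer and Beck liquid medium with 10% bovine serum. Inoculum came from 14-day cultures. DMSO stock was 10 mg/mL, diluted geometrically in medium. Tubes were incubated at 37 °C. Concentrations tested were 3.1, 6.2, 12.5, 25, 50 and 100 µg/ml. MIC is the minimum concentration inhibiting growth relative to compound-free tubes.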

Series [24] relates to Mycobacterium tuberculosis. Description: Antimycobacterial activity against drug-sensitive Mycobacterium tuberculosis Spec. 192. It counts as functional. Put shortly: as §5

Converted amounts (≈) assume the structure as drawn. The source made the active and inactive calls. A value given as a limit tells only on which side of the number the result lay.

In general, CC50 refers to the concentration at which the toxic effect on the cells reaches its halfway point. With `COc1cccc2c1C(=O)c1c(O)c3c(c(O)c1C2=O)C[C@@](O)(C(=O)CO)C[C@@H]3O[C@H]1C[C@H](N)[C@H](O)[C@H](C)O1` [DOXORUBICIN], the figures for the CC50 in the series on CCRF-CEM, with WIL2-NS and with CCRF-SB were 0.02 µM, 0.02 µM and 0.03 µM, respectively.
Broadly, the EC50 is the concentration needed to bring the measured effect to its halfway point. A word on the MIC: it is the smallest concentration in the dilution series that meets the test's criterion for growth inhibition. As to `O=[N+]([O-])c1ccc(NC(=S)Nc2cccc(C(F)(F)F)c2)cc1`, the CC50 is 9.2 µM in [1]; 10 µM in series [4]; 9.5 µM in [6]; 10 µM in series [8]; 8.7 µM with CCRF-CEM; 9.4 µM in the series on WIL2-NS. The compound also returned a CC50 in the series on CCRF-SB of 8.2 µM. For the same compound, the EC50 in series [2] is above 10 µM; in series [3], above 9.2 µM; in [5], above 10 µM; with Yellow fever virus, above 9.5 µM; in [7], above 9.5 µM; in the series with Coxsackievirus B5, above 10 µM. Besides, the EC50 in the series with Poliovirus 1, with Vaccinia virus and with Human alphaherpesvirus 1 was above 10 µM throughout. For the same compound, the zone of inhibition at 400 µg/disc was determined as 16 mm with Staphylococcus aureus [9]; 20 mm in the series with Staphylococcus aureus [10]; 15 mm in the series with Staphylococcus aureus [11]; 16 mm in the series on Staphylococcus aureus [12]; 13 mm in [13]; 12 mm in series [14]. The zone of inhibition at 400 µg/disc with Bacillus subtilis worked out at 15 mm; with Bacillus cereus, 15 mm; with Enterococcus hirae, 13 mm; in the series with Micrococcus luteus [15], 13 mm; in the series on Micrococcus luteus [16], 13 mm. In addition, the “inhibition zone (IZ)” value with Enterococcus faecalis and in the series with Proteus vulgaris was “inactive” each time. Besides, the MIC came to 128 µg/mL (≈ 375 µM) against Staphylococcus aureus [17]; 128 µg/mL (≈ 375 µM) in the series with Staphylococcus aureus [18]; 64 µg/mL (≈ 188 µM) against Staphylococcus aureus [19]; 64 µg/mL (≈ 188 µM) against Staphylococcus aureus [20]; 64 µg/mL (≈ 188 µM) in series [21]; 64 µg/mL (≈ 188 µM) in series [22]. The figures for the MIC in series [23] and in series [24] were 50 µg/mL (≈ 146 µM) and above 100 µg/mL, respectively.

The record behind these values is ChEMBL document CHEMBL3616436, “Synthesis, cytotoxicity and antimicrobial activity of thiourea derivatives incorporating 3-(trifluoromethyl)phenyl moiety” (Eur J Med Chem, 2015).
